ANO1 activ – mouse TMEM16A channel activation, primary screen. HEK293 TMEM16A/YFP-H148Q/I152L, iodide quench fluorescence; stronger effect = lower value. B-score at 10 µM. 0.3% of 340,000 active. Q8BHY3;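 active = fluorescence-ratio B-score plate-corrected deviation score at least 3 library SD below zero, with starting fluorescence score within 5 deviations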;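 note: channel opened by trigger with iodide after compound preincubation; score built on the fluorescence ratio of max minus min over baseline; more negative score means more quench and so TMEM16A activation or potentiation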
CRFBP-R2 block – blocks CRF-induced signaling of the CRF-BP/CRF-R2 complex. HEK293 CRF-R2/CRF-BP, CRF-induced calcium fluorescence. inhibition, % at 11.8 µM. 0.59% of 350,000 active. AID 588475;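 active = inhibition of the ligand-induced calcium signal above about 50% at the single tested concentration, limit read from the data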
ANO1 block – mouse TMEM16A channel inhibition, primary screen. AID 588511. normalized B-score (activity score, 25-100; higher = stronger inhibition) at 10 µM. 1.2% of 310,000 active. Q8BHY3. HEK293 TMEM16A/YFP iodide influx fluorescence, ionomycin;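 active = ratio plate-corrected score three or more library SD toward inhibition, starting fluorescence score within five deviations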;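 note: score derived from kinetic fluorescence span divided by baseline fluorescence per well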
CRFBP-R2 agonist – agonists of human CRF-binding protein/CRF-R2 receptor complex; HEK293 CRF-R2/CRF-BP, calcium dye fluorescence (FLIPR); percent of saturating CRF peptide response; activation, % at 13.2 µM; 0.46% of 350,000 active;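 active = activation of at least 50%, plus an integration ratio under a set limit after plate pattern correction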;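 note: plate controls were neutral control wells without compound for no effect and CRF at EC100 for full effect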
TAAR1 antag – human TAAR1 antagonism; 1.5% of 360,000 active; inhibition, % at 3 µM; CHO RD-HGA16 TAAR1, Fluo-8 calcium fluorescence, antagonist;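 active = inhibition above a per-plate cutoff, the mean inhibition of test compounds on that plate plus 3 SD, cut at about 49% in these data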;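 note: 0% = DMSO plus EC80 beta-PEA response and 100% = DMSO alone without agonist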
Target sequence (Q96RJ0 whole entry, looked up): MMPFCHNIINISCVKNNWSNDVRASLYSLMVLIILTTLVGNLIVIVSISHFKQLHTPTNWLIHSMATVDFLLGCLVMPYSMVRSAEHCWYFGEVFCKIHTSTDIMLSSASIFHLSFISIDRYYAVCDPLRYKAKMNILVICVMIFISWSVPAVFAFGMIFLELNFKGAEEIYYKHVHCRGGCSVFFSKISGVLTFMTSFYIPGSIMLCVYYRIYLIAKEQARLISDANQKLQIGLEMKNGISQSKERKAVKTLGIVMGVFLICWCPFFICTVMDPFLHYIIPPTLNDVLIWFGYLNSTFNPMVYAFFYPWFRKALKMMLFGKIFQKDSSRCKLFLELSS
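Material: CHO RD-HGA16 cells bearing hTAAR1; compound dosing: one-point dosing, 3 µM nominal final; schedule: dye loading 75 min at 37 °C, then 30 min room temperature; measured by: calcium fluorescence with Fluo-8; control set: vehicle and agonist controls; replication: n of 1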
TAAR1 ag – agonists of human TAAR1. Q96RJ0. CHO RD-HGA16 TAAR1, Fluo-8 calcium fluorescence; vehicle wells 0%, saturating PEA agonist 100%. activation, % at 3 µM. 0.99% of 360,000 active;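 active = activation above the mean activation of all test compounds in the run plus 3 SD, cut at about 38% in these data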
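System: CHO-derived RD-HGA16 cells with stable Gα16 and human TAAR1. Times: 17-24 h plating, Fluo-8 75 min 37 °C, 30 min RT. Measured by: calcium-sensitive Fluo-8 signal, excitation 470-495, emission 515-575 nm. Read-out basis: % activation relative to PEA EC100 response. Control set: DMSO and PEA EC100. Repeats: no replicates (n 1).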
* = called active by the depositor. Rows were chosen to be rich in hits. Some 3.9% of all compounds tested hit in one or more screens of this group.

Results for O=c1c(Cc2ccc(Cl)cc2)c(O)ccn1Cc1cccc(Cl)c1 ?
ANO1 activ: inactive; CRFBP-R2 block: 3; ANO1 block: inactive; CRFBP-R2 agonist: -1; TAAR1 antag: 9; TAAR1 ag: 4

What do the screens show for `CC(C)CCCN1C(N(C)C)=NC[C@@H]1C`?
ANO1 activ: inactive; CRFBP-R2 block: 1; ANO1 block: inactive; CRFBP-R2 agonist: -1; TAAR1 antag: 5; TAAR1 ag: 2

How did CSCCC(NC(=O)c1ccccc1)C(=O)N/N=C(\C)Cc1ccccc1 (configuration not stated) do in these assays?
ANO1 activ: inactive; CRFBP-R2 block: -35; ANO1 block: inactive; CRFBP-R2 agonist: 44; TAAR1 antag: -4; TAAR1 ag: 0

What do the screens show for `N#Cc1c2nc3ccccc3nc2n2cc(NC(=O)c3ccc(F)cc3)ccc12`?
ANO1 activ: inactive; CRFBP-R2 block: -83; CRFBP-R2 agonist: 55*; TAAR1 antag: 7; TAAR1 ag: 9

How did O=C(C[C@@H]1CC[C@H](NC(=O)Nc2ccc(F)cc2)[C@@H](CO)O1)NCc1cccc(F)c1 do in these assays?
TAAR1 antag: -16; TAAR1 ag: 2

How did CC(=O)Oc1cc2c3c(c1)/C(=C1/SC(=S)NC1=O)C(=O)N3C(C)(C)C=C2C do in these assays?
ANO1 activ: inactive; CRFBP-R2 block: 38; ANO1 block: 100*; CRFBP-R2 agonist: -6; TAAR1 antag: 31; TAAR1 ag: -1

Results for Nc1nn(S(=O)(=O)c2ccccc2)cc1-c1ccc([N+](=O)[O-])cc1 ?
ANO1 activ: inactive; CRFBP-R2 block: 50*; ANO1 block: inactive; CRFBP-R2 agonist: -1; TAAR1 antag: 6; TAAR1 ag: 11

How did O=C(O)c1c[nH]c2nccnc12 do in these assays?
CRFBP-R2 block: -27; CRFBP-R2 agonist: -1; TAAR1 antag: 2; TAAR1 ag: 1

How did COc1ccc(C(=O)Nc2ccc(C3CC3(Cl)Cl)cc2)cc1 (configuration not stated) do in these assays?
ANO1 activ: inactive; CRFBP-R2 block: 75*; ANO1 block: inactive; CRFBP-R2 agonist: 3; TAAR1 antag: -10; TAAR1 ag: 4

How did CCc1ccc(CN(C)C(=O)CCc2nc3ccccc3n(-c3ccc(OC)cc3)c2=O)cc1 do in these assays?
ANO1 activ: inactive; CRFBP-R2 block: 3; ANO1 block: 100*; CRFBP-R2 agonist: 2; TAAR1 antag: -8; TAAR1 ag: 1

How did Cc1cc(NC(=O)c2c(F)cccc2Cl)n(-c2nc3ccccc3[nH]2)n1 do in these assays?
ANO1 activ: inactive; CRFBP-R2 block: 14; ANO1 block: inactive; CRFBP-R2 agonist: -2; TAAR1 antag: 50*; TAAR1 ag: 6

Results for CCCC(=O)OCCNc1cc(Sc2nc3ccccc3[nH]2)c2nonc2c1[N+](=O)[O-] ?
ANO1 activ: inactive; CRFBP-R2 block: 91*; ANO1 block: inactive; CRFBP-R2 agonist: -3; TAAR1 antag: 28; TAAR1 ag: 0

What do the screens show for `CC(C)(C)S(=O)N1Cc2cc(C(=O)NCCCN3CCOCC3)nc(-c3cccc(-c4cc5ccccc5o4)c3)c2[C@@H]1CCO` (some centres not stated)?
TAAR1 antag: 55*; TAAR1 ag: 21

How did Cc1cc(NC(=O)c2cc(-c3ccncc3)nc3ccccc23)ccc1Br do in these assays?
ANO1 activ: inactive; CRFBP-R2 block: -16; CRFBP-R2 agonist: 8; TAAR1 antag: 40; TAAR1 ag: 3

How did CCOc1ccc(C2C=C(c3ccc(C)cc3)Nc3nnnn32)cc1 (configuration not stated) do in these assays?
ANO1 activ: inactive; CRFBP-R2 block: -30; ANO1 block: inactive; CRFBP-R2 agonist: 69*; TAAR1 antag: 0; TAAR1 ag: 9

Results for N#Cc1ccccc1S(=O)(=O)N1CCN(C(=O)c2cc(=O)[nH]c3ccccc23)CC1 ?
ANO1 activ: inactive; CRFBP-R2 block: 1; CRFBP-R2 agonist: 1; TAAR1 antag: 18; TAAR1 ag: 6

How did COc1ccc(NC(=O)c2ccccc2F)cc1Cl do in these assays?
ANO1 activ: inactive; CRFBP-R2 block: -3; ANO1 block: inactive; CRFBP-R2 agonist: -2; TAAR1 antag: 2; TAAR1 ag: -1

How did COc1cccc(CC(=O)Nc2ccc(S(=O)(=O)N3CCCCC3)cc2)c1 do in these assays?
ANO1 activ: inactive; CRFBP-R2 block: -4; CRFBP-R2 agonist: 1; TAAR1 antag: 3; TAAR1 ag: 6

What do the screens show for `CCOC(=O)CSc1cc(CS(C)(=O)=O)nc(-c2ccccn2)n1`?
ANO1 activ: -6.6*; CRFBP-R2 block: 8; ANO1 block: inactive; CRFBP-R2 agonist: -1; TAAR1 antag: -1; TAAR1 ag: 6

What do the screens show for `O=C(NCCN1CCOCC1)c1cccc2c1C(=O)c1ccc(N3CCCC3)cc1S2(=O)=O`?
ANO1 activ: inactive; CRFBP-R2 block: -15; CRFBP-R2 agonist: 15; TAAR1 antag: 0; TAAR1 ag: 21

How did C/C=C(\C)C(=O)OC1CC(C)(C)C[C@H]2C3=CC[C@@H]4[C@@]5(C)CCC(O[C@@H]6O[C@@H](C(=O)O)[C@@H](O)C(O[C@@H]7OC[C@H](O)[C@@H](O)[C@@H]7O[C@@H]7OC(CO)C(O)[C@@H](O)[C@@H]7O)C6O[C@@H]6OC(CO)C(O)C(O)C6O)[C@@](C)(CO)[C@@H]5CC[C@]4(C)[C@]3(C)CC(O)[C@@]12CO (some centres not stated) do in these assays?
ANO1 activ: -32*; CRFBP-R2 block: -23; CRFBP-R2 agonist: 78*; TAAR1 antag: 18; TAAR1 ag: 10

What do the screens show for `COc1ccc(NC(=O)Cc2nnc(SCC(=O)Nc3ccccc3)n2C)cc1`?
ANO1 activ: inactive; CRFBP-R2 block: 11; ANO1 block: inactive; CRFBP-R2 agonist: 0; TAAR1 antag: 6; TAAR1 ag: 7

Results for Cc1cc(NC(=O)CSc2nc3ccccc3c(=O)n2Cc2ccc(F)cc2)no1 ?
ANO1 activ: inactive; CRFBP-R2 block: 0; ANO1 block: inactive; CRFBP-R2 agonist: 1; TAAR1 antag: -4; TAAR1 ag: 3

How did Cc1ccc2c(c1)CO[C@@]21O[C@H](CCO)C[C@H](O)[C@H]1O do in these assays?
CRFBP-R2 block: -3; CRFBP-R2 agonist: 0; TAAR1 antag: -20; TAAR1 ag: 8

Results for CCOc1cc(N2CCOCC2)c(OCC)cc1NC(=O)CSc1ncccn1 ?
ANO1 activ: inactive; CRFBP-R2 block: 13; ANO1 block: inactive; CRFBP-R2 agonist: -1; TAAR1 antag: 12; TAAR1 ag: 6

What do the screens show for `NS(=O)(=O)c1ccc(NC(=O)COC(=O)CCCN2C(=O)c3cccc4cccc(c34)C2=O)cc1`?
ANO1 activ: inactive; CRFBP-R2 block: -5; CRFBP-R2 agonist: -2; TAAR1 antag: 27; TAAR1 ag: 2

How did CC1CCN(CC(=O)Nc2cccc([N+](=O)[O-])c2)CC1 do in these assays?
ANO1 activ: inactive; CRFBP-R2 block: 2; ANO1 block: 25*; CRFBP-R2 agonist: 1

What do the screens show for `C=CCn1c(C)cc(C(=O)CSc2nnc(Cc3ccccc3)o2)c1C`?
ANO1 activ: inactive; CRFBP-R2 block: 56*; ANO1 block: inactive; CRFBP-R2 agonist: -1; TAAR1 antag: 6; TAAR1 ag: 2
